{"source": "ChEMBL document CHEMBL1909513", "about": "“A double prodrug system for colon targeting of benzenesulfonamide COX-2 inhibitors” (Bioorg Med Chem Lett, 2011)", "key": {"[1]": {"assay": "Chemical stability of the compound in borate buffered saline assessed as half life of cyclization at pH 7.4", "type": "physicochemical", "method_in_brief": "(§1)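 Lactamization of the amino intermediate in borate-buffered saline, pH range 5–8, 37 °C, ionic strength 0.12 (figure legend gives I = 0.05). Parent loss and formation of parent drug and dihydroquinolone followed by HPLC, validated at 1.1–16.6 µM. Apparent first-order rate constants fitted by nonlinear regression, three determinations per pH; half-lives derived from these constants.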"}, "[2]": {"assay": "Chemical stability of the compound in borate buffered saline assessed as half life of cyclization at pH 7", "type": "physicochemical", "method_in_brief": "as §1"}, "[3]": {"assay": "Chemical stability of the compound in borate buffered saline assessed as half life of cyclization at pH 6.4", "type": "physicochemical", "method_in_brief": "as §1"}, "[4]": {"assay": "Chemical stability of the compound in borate buffered saline assessed as half life of cyclization at pH 6.28", "type": "physicochemical", "method_in_brief": "as §1"}, "[5]": {"assay": "Chemical stability of the compound in borate buffered saline assessed as half life of cyclization at pH 6.2", "type": "physicochemical", "method_in_brief": "as §1"}, "[6]": {"assay": "Chemical stability of the compound in borate buffered saline assessed as half life of cyclization at pH 6.11", "type": "physicochemical", "method_in_brief": "as §1"}, "[7]": {"assay": "Chemical stability of the compound in borate buffered saline assessed as half life of cyclization at pH 6", "type": "physicochemical", "method_in_brief": "as §1"}, "[8]": {"assay": "Chemical stability of the compound in borate buffered saline assessed as half life of cyclization at pH 5.52", "type": "physicochemical", "method_in_brief": "as §1"}, "[9]": {"assay": "Secretory transport of the compound through transepithelial human Caco2 model", "type": "ADME, cell-based", "details": "Caco-2"}, "[10]": {"assay": "Dissociation constant, pKa of the compound", "type": "physicochemical"}}, "data": [{"smiles": "Cc1ccc(-c2cc(C(F)(F)F)nn2-c2ccc(S(=O)(=O)NC(=O)CCc3ccccc3N)cc2)cc1", "values": [{"measurement": "half-life", "setting": "[1]", "result": 632, "unit": "min"}, {"measurement": "half-life", "setting": "[2]", "result": 130, "unit": "min"}, {"measurement": "half-life", "setting": "[3]", "result": 60.3, "unit": "min"}, {"measurement": "half-life", "setting": "[4]", "result": 41.2, "unit": "min"}, {"measurement": "half-life", "setting": "[5]", "result": 29.5, "unit": "min"}, {"measurement": "half-life", "setting": "[6]", "result": 15.2, "unit": "min"}, {"measurement": "half-life", "setting": "[7]", "result": 10.9, "unit": "min"}, {"measurement": "half-life", "setting": "[8]", "result": 10.2, "unit": "min"}]}, {"smiles": "Cc1ccc(-c2cc(C(F)(F)F)nn2-c2ccc(S(N)(=O)=O)cc2)cc1", "note": "[CELECOXIB]", "values": [{"measurement": "Papp B→A", "setting": "[9]", "result": 12.4, "unit": "×10⁻⁶ cm/s"}]}, {"smiles": "CCC(=O)NS(=O)(=O)c1ccc(-c2c(-c3ccccc3)noc2C)cc1", "note": "[PARECOXIB]", "values": [{"measurement": "pKa", "setting": "[10]", "result": 4.9}]}]}
